The Ki is the dissociation constant of the complex between target and ligand, obtained from inhibition or displacement. A higher Ki goes with lower affinity.

Active and inactive are the calls of the source. No cut-off for these calls is given here.

Among the data in ChEMBL document CHEMBL4610115, “Azidothymidine "Clicked" into 1,2,3-Triazoles: First Report on Carbonic Anhydrase-Telomerase Dual-Hybrid Inhibitors” (J Med Chem, 2020) are inhibition, Activity and Ki values, retold here.

Series [1] deals with Telomerase reverse transcriptase (Homo sapiens) (UniProt O14746). In words: Inhibition of telomerase in human HT-29 cells at 20 uM incubated for 48 hrs by TRAP assay. In kind it is cell-based. The method in brief:
(§1)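 Mycoplasma-tested PC3 or HT-29 cells in RPMI-1640/10% FBS were exposed to a final 20 μM for 48 h. Cells were lysed in CHAPS/glycerol Tris buffer (pH 7.5), and 5 μg extract protein was used for TS-primer elongation (30 min, 37 °C) followed by CX-primer/Taq PCR for 30 cycles. Products were run on 12% nondenaturing PAGE with SYBR Green I densitometry. Quadruplicate; mean ± SEM; t-test.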

For series [2] the target is unchanged. In words: Inhibition of telomerase in human PC3 cells at 20 uM incubated for 48 hrs by TRAP assay. The note with it: PC-3. It counts as cell-based. The method in brief:
as §1

Another series deals with PC-3. Briefly: Effect on telomerase mRNA expression in human PC3 cells at 20 uM incubated for 48 hrs by real-time RT-PCR analysis. It counts as ADME, cell-based. To be noted: pc-3, 48 h. In short, it runs like this:
(§2)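 PC3 and HT-29 cells were grown in RPMI-1640 with 10% FBS at 37 °C under 5% CO2, after mycoplasma testing. Cells were exposed to a final 20 μM for 48 h. hTERT mRNA was measured and normalized to 18S RNA, with standard curves from serial cDNA dilutions (1:40–1:320). Runs were done in quadruplicate; results are mean ± SEM, compared by Student's t-test.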
A general note: Real-time PCR tracks product formation cycle by cycle.

A further series relates to HT-29. In words: Effect on telomerase mRNA expression in human HT-29 cells at 20 uM incubated for 48 hrs by real-time RT-PCR analysis. In kind it is ADME, cell-based. The note with it: ht-29, 48 h. In short, it runs like this:
as §2

A further series concerns the target Carbonic anhydrase 9 (Homo sapiens, UniProt Q16790). Briefly: Inhibition of human CA9 pre-incubated for 15 mins by stopped flow CO2 hydrase assay.

Chain of Telomerase reverse transcriptase (Homo sapiens) (O14746 whole entry): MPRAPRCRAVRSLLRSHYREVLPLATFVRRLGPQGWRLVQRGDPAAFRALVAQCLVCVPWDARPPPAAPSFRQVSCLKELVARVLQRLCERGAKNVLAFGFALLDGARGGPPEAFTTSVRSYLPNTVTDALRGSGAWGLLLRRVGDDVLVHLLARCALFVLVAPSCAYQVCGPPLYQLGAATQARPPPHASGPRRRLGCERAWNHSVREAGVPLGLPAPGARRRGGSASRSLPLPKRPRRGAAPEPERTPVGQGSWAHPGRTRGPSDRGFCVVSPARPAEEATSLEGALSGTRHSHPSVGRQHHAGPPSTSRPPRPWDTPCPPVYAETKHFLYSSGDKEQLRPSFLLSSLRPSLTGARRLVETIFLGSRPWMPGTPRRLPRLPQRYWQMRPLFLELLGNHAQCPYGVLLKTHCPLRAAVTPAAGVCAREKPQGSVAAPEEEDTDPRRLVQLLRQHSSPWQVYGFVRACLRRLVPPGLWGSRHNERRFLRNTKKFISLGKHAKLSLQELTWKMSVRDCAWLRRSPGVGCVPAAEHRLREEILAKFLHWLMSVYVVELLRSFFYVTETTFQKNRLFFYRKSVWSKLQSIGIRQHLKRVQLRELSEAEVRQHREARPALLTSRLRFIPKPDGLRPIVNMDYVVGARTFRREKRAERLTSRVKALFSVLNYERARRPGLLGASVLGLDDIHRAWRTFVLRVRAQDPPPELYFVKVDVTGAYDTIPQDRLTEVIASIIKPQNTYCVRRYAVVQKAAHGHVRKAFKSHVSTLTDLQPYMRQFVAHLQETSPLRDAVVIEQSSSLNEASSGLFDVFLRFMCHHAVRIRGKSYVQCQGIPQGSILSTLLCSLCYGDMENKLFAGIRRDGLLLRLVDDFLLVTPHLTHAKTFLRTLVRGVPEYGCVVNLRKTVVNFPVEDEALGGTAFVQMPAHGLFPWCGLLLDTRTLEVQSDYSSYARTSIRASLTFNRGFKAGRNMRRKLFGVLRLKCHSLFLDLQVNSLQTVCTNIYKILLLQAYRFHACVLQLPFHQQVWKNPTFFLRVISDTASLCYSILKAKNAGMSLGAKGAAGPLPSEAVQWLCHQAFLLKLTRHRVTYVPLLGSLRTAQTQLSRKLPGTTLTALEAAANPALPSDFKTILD

Consider `Cc1cn([C@H]2C[C@H](n3cc(COc4ccc(S(N)(=O)=O)cc4)nn3)[C@@H](CO)O2)c(=O)[nH]c1=O`, for which the inhibition entry in series [1] and in series [2] was “Active” throughout. In addition, the Activity entry in the series with PC-3 and in the series on HT-29 was “Non-Toxic” in each case.

Turning to `Cc1cn([C@H]2C[C@H](n3cc(COC(=O)c4ccc(S(N)(=O)=O)cc4)nn3)[C@@H](CO)O2)c(=O)[nH]c1=O`, the inhibition result in series [1] and in series [2] was “inactive” in each case. Also, the Activity result with PC-3 and with HT-29 was “Non-Toxic” throughout.

On to `Cc1cn([C@H]2C[C@H](n3cc(CNC(=O)c4ccc(S(N)(=O)=O)cc4)nn3)[C@@H](CO)O2)c(=O)[nH]c1=O`, for which the inhibition entry in series [1] and in series [2] was “inactive” each time. For the same compound, the Activity result in the series on PC-3 and in the series with HT-29 was “Non-Toxic” each time.

Take `Cc1cn([C@H]2C[C@H](n3cc(C[Se]c4ccc(NC(=S)Nc5cccc(S(N)(=O)=O)c5)cc4)nn3)[C@@H](CO)O2)c(=O)[nH]c1=O`: the inhibition result in series [1] and in series [2] was “Active” each time. The Activity result with PC-3 and in the series on HT-29 was “Non-Toxic” in each case.

Take `Cc1cn([C@H]2C[C@H](n3cc(COC(=O)c4ccc(Cl)c(S(N)(=O)=O)c4)nn3)[C@@H](CO)O2)c(=O)[nH]c1=O`: the inhibition constant Ki on Carbonic anhydrase 9 was 240 nM.
